Data reported in the RNAGym collection of RNA variant scans (doi:10.1126/science.aae0568).
Fewer inactive variants are shown than the library holds.

B1: tRNA (parent)
chain: GUUCCGUUGGCGUAAUGGUAACGCGUCUCCCUCCUAAGGAGAAGACUGCGGGUUCGAGUCCCGUACGGAACG

Variants of: B1
Experiment: yeast fitness relative to wild type (ratio to wild type); higher = fitter; tRNA-Arg(CCU), competitive growth, 37 C, YPD
Summary of the method: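 Variants of the tRNA-Arg(CCU) gene, chemically synthesised with a 3% per-site mutation rate at 69 sites, were placed at the native genomic locus in Saccharomyces cerevisiae. The pooled strains were competed in YPD at 37°C for 24 hours in six parallel replicates. Gene amplicons from the start population and from each end population were read by 100-nucleotide paired-end sequencing. Darwinian fitness relative to wild type came from changes in genotype frequencies; genotypes needed ≥ 100 starting reads, and estimates < 0.5 were set to 0.5.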

Q: With GUUACGUUGGCGUAAUGCUAACGCGUCUCCCUCCUAAGGAGACGACUGCGGGUUCGAGUCCCGUACGGAACG [C4A G18C A43C] as the variant, how does the yeast fitness read?
A: ≤ 0.5

Q: For GUUACGUUGGCGUAAUGCUAACGCGUCUACAUCCUAAGGAGAAGACUGCGGGUUCGAGUCCCGUACGGAACG [C4A G18C C29A C31A], which yeast fitness is on record?
A: 0.562

Q: For GUUACGUUGGCGUAAUGCUAACGCGUCUACAUCCUUAGGAGAAGACUGCGGGUUCGAGUCCCGUACGGAACG [C4A G18C C29A C31A A36U], which yeast fitness is on record?
A: ≤ 0.5

Q: For GUUACGUUGGCGUAAUGCUAACGCGUCUCCUUCCUAAGGAGAAGACUGCGGGUUCGGGUCCCGCACGGAACG [C4A G18C C31U A57G U64C], which yeast fitness is on record?
A: ≤ 0.5

Q: With GUUACGUUGGCGUAAUGCUAACGCGUCUCCCUCUUAAGGAGAAGACUGCGGGUUCGAGUCCCGUACGGAACG [C4A G18C C34U] as the variant, how does the yeast fitness read?
A: ≤ 0.5

Q: With GUUACGUUGGCGUAAUGCUAACGCGUCUCCCUCCUAAGGAGAAGAGUGCGGGUUCGAGUCCCGUACGGAACG [C4A G18C C46G] as the variant, how does the yeast fitness read?
A: 0.503

Q: For GUUACGUUGGCGUAAUGCUAACGCGUCUCCCUCCUAAGGAGAAGACUGAGGCUUCGAGUCCCGUACGGAACG [C4A G18C C49A G52C], which yeast fitness is on record?
A: ≤ 0.5

Q: Which yeast fitness does the source give for GUUACGUUGGCGUAAUGGUAACACGUCUCCCUCCUAAGGCGAAGACUGCGGGCUCGAGUCCCGUACGGAACG [C4A G23A A40C U53C] here?
A: ≤ 0.5

Q: With GUUACGUUGGCGUAAUGGUAACAGGUCUCCCUCCUAAGGAGAAGACUGCGGGUUCGAGUCACGUAUGGAACG [C4A G23A C24G C61A C66U] as the variant, how does the yeast fitness read?
A: ≤ 0.5

Q: With GUUACGUUGGCGUAAUGGUAACACGUCUUCCUCGUAACGAGAAGACUGCGGGUACGCGUCCCGUACGGAACG [C4A G23A C29U C34G G38C U54A A57C] as the variant, how does the yeast fitness read?
A: 0.602

Q: For GUUACGUUGGCGUAAUGGUAACACGUCUCCCUGCUAAGGAGAAGACUGCGGGUUCGAGUCCCGUACGGAACG [C4A G23A C33G], which yeast fitness is on record?
A: 0.655

Q: Which yeast fitness does the source give for GUUACGUUGGCGUAAUGGUAACACGUCUCCCUCCCAAGGAGAAGACUGCGGGUUCAAGUCCCGUACGGAACG [C4A G23A U35C G56A] here?
A: ≤ 0.5

Q: Which yeast fitness does the source give for GUUACGUUGGCGUAAUGGUAACACGUCUCCCUCCGAAGGAGAAGACUGCGGGUUCGAGUCACGUACGGAACG [C4A G23A U35G C61A] here?
A: ≤ 0.5

Q: With GUUACGUUGGCGUAAUGGUAACACGUCUCCCUCCUAAGGAGAAGACUGCGGGCUCGCGUCCCGUACGGAACG [C4A G23A U53C A57C] as the variant, how does the yeast fitness read?
A: ≤ 0.5

Q: With GUUACGUUGGCGUAAUGGUAACCCGUCUCCCUCCUAAGGCGAAGACUGCGGGUUAGAGUCCCGUACGGAACG [C4A G23C A40C C55A] as the variant, how does the yeast fitness read?
A: 0.63

Q: Which yeast fitness does the source give for GUUACGUUGGCGUAAUGGUAACCCGUCUCCUUCCUCAGGAGACGACUGCCGGUUCGAGUCCCGUACGGAUCG [C4A G23C C31U A36C A43C G50C A70U] here?
A: ≤ 0.5

Q: For GUUACGUUGGCGUAAUGGUAACGCAUCUCCCUCCUAAGGAGAAGACUGCGGGUUCGAGUCCCGUACGGAACG [C4A G25A], which yeast fitness is on record?
A: 1.03

Q: With GUUACGUUGGCGUAAUGGUAACGCAUUGCCCUGCUGAGGAGAAGACUGCGGGUUCGAGUCCCGUACGGAACG [C4A G25A C27U U28G C33G A36G] as the variant, how does the yeast fitness read?
A: ≤ 0.5

Q: With GUUACGUUGGCGUAAUGGUAACGCAUCUACCUCCUAGGGAGAAGACUGCCGGUUCGAGUGCCAUACGGAACG [C4A G25A C29A A37G G50C C60G G63A] as the variant, how does the yeast fitness read?
A: ≤ 0.5

Q: Which yeast fitness does the source give for GUUACGUUGGCGUAAUGGUAACGCCUCUCCCUCUUAAGGAGAAGACUGCGGGUUCGCGUCCCGUACGGAACG [C4A G25C C34U A57C] here?
A: ≤ 0.5

Q: For GUUACGUUGGCGUAAUGGUAACGCCUCUCCCACCUAAGGCGAAGACUGCGGGUUCGAGUCCCGUACGGAACG [C4A G25C U32A A40C], which yeast fitness is on record?
A: ≤ 0.5

Q: Which yeast fitness does the source give for GUUACGUUGGCGUAAUGGUAACGCUUCUCCCUCCUAAGGAGAAGACUGCGGGUUCGAGUCCCGUCCGGAACG [C4A G25U A65C] here?
A: ≤ 0.5

Q: Which yeast fitness does the source give for GUUACGUUGGCGUAAUGGUAACGCGUCUCCCUCCUAAAGAGAAGACUGCGAGUUCGAGUCCCGUACGGAACG [C4A G38A G51A] here?
A: 0.54

Q: For GUUACGUUGGCGUAAUGGUAACGCGUCUCCCUCCUAACGAGAAGACUGCGGGUUCGAGUCCCGUACGACACG [C4A G38C G68A A69C], which yeast fitness is on record?
A: ≤ 0.5

Q: Which yeast fitness does the source give for GUUACGUUGGCGUAAUGGUAACGCGUCUCCCUCCUAAGAAGAAGACUGCGGGUUUGAGGCCCGUACGCAACG [C4A G39A C55U U59G G68C] here?
A: ≤ 0.5

Q: With GUUACGUUGGCGUAAUGGUAACGCGUCUCCCUCCUAAGAAGAAGACUGCGGGUUCGAGUCCCCUACGGAACG [C4A G39A G63C] as the variant, how does the yeast fitness read?
A: ≤ 0.5

Q: With GUUACGUUGGCGUAAUGGUAACGCGUCUCCCUCCUAAGCAGAAGACUGAGGGUUCGAGUCCCGUACGGAACG [C4A G39C C49A] as the variant, how does the yeast fitness read?
A: ≤ 0.5

Q: For GUUACGUUGGCGUAAUGGUAACGCGUCUCCCUCCUAAGCAGAAGACUGCGGGUUCGAGUCCCGUAUGGAACG [C4A G39C C66U], which yeast fitness is on record?
A: ≤ 0.5

Q: With GUUACGUUGGCGUAAUGGUAACGCGUCUCCCUCCUAAGGAACAGACUGCGGGUUCGAGACCCGUACGGAACG [C4A G41A A42C U59A] as the variant, how does the yeast fitness read?
A: ≤ 0.5

Q: For GUUACGUUGGCGUAAUGGUAACGCGUCUCCCUCCUAAGGAAAAGUCUGCGGGUUCGAUUACCGUACGGAACG [C4A G41A A45U G58U C60A], which yeast fitness is on record?
A: ≤ 0.5

Q: Which yeast fitness does the source give for GUUACGUUGGCGUAAUGGUAACGCGUCUCCCUCCUAAGGAGAAGACUGCGAGUUCGAGUCCCGUACGGAACG [C4A G51A] here?
A: 0.725

Q: With GUUACGUUGGCGUAAUGGUAACGCGUCUCCCUCCUAAGGAGAAGACUGCGCGUACCAGUCCCGUACGGAACG [C4A G51C U54A G56C] as the variant, how does the yeast fitness read?
A: ≤ 0.5

Q: With GUUACGUUGGCGUAAUGGUAACGCGUCUCCCUCCUAAGGAGAAGACUGCGGAUUCGAGUCCCGUACGGAACG [C4A G52A] as the variant, how does the yeast fitness read?
A: 0.884

Q: For GUUACGUUGGCGUAAUGGUAACGCGUCUCCCUCCUAAGGAGAAGACUGCGGGUUCAAGUCCCGUACGGAACG [C4A G56A], which yeast fitness is on record?
A: 0.88

Q: Which yeast fitness does the source give for GUUACGUUGGCGUAAUGGUAACGCGUCUCCCUCCUAAGGAGAAGACUGCGGGUUCCAGUGCCGUAUGGAACG [C4A G56C C60G C66U] here?
A: 0.568

Q: For GUUACGUUGGCGUAAUGGUAACGCGUCUCCCUCCUAAGGAGAAGACUGCGGGUUCGAAUCCCGUACGGAACG [C4A G58A], which yeast fitness is on record?
A: 0.878

Q: For GUUACGUUGGCGUAAUGGUAACGCGUCUCCCUCCUAAGGAGAAGACUGCGGGUUCGAGUCCCGUACCGAACG [C4A G67C], which yeast fitness is on record?
A: 0.69
